Assay [1] has as its system Jurkat. The assay is described as follows: Cytotoxicity against human Jurkat cells after 24 hrs by PI staining based flow cytometry. In kind it is functional, cell-based. A digest of the protocol:
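Jurkat cells (10^6) were exposed to increasing concentrations for 24 h, then stained with propidium iodide (10 µg/mL in PBS) for 1 min at room temperature. Membrane-compromised cells were counted immediately by flow cytometry with 488 nm excitation.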

The subject of assay [2] is HCT-116. The assay is described as follows: Cytotoxicity against human HCT116 cells after 48 hrs by calcein-AM assay. The note with it: HCT-116, 48 h. In kind it is functional, cell-based. The method, boiled down:
(§1)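 Adherent lines were grown in DMEM with 10% heat-inactivated FBS, 2 mM glutamine, penicillin and streptomycin, seeded at 10^4 cells/well, and exposed to increasing concentrations for 48 h. DMSO stocks were diluted in medium, with final DMSO ≤1%. Calcein-AM (1 µM final) was added for 60 min, stopped on ice, and cells were washed twice with cold HBSS. Fluorescence was read at 485/535 nm to derive IC50.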

Assay [3] deals with HeLa. The assay is described as follows: Cytotoxicity against human HeLa cells after 48 hrs by calcein-AM assay. In kind it is functional, cell-based. A digest of the protocol:
as §1

Assay [4] deals with A549. Kind of assay: Cytotoxicity against human A549 cells after 48 hrs by calcein-AM assay. In kind it is functional, cell-based. The note with it: A549, 48 h. The method, boiled down:
as §1

A short description of assay [5]: Cytotoxicity against human 293T cells after 48 hrs by calcein-AM assay. In kind it is cell-based. The note with it: HEK-293T. A digest of the protocol:
as §1

In assay [6] the test system is AGS. Kind of assay: Cytotoxicity against human AGS cells after 48 hrs by calcein-AM assay. In kind it is functional, cell-based. The method, boiled down:
as §1

Assay [7] deals with Jurkat 5.1 (human). The assay is described as follows: Inhibition of TNF-alpha-induced NF-kappaB activation in human Jurkat 5.1 cells by luciferase assay relative to control.
Assay [8] relates to Jurkat. Kind of assay: Cell cycle arrest in human Jurkat cells assessed as increase in apoptotic cells after 24 hrs by flow cytometry. In kind it is functional, cell-based. The method, boiled down:
(§2)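 Jurkat cells in RPMI 1640 with 10% FBS, 2 mM glutamine and antibiotics, at 37 °C and 5% CO2, were treated for 24 h. Cells were fixed in 70% ethanol for 24 h at 4 °C, washed with PBS containing 4% glucose, and digested with RNase A (50 U/mL) plus PI staining for 1 h at RT. The subdiploid (sub-G0/G1) fraction was measured by flow cytometry.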

The test system of assay [9] is Jurkat. The assay is described as follows: Cell cycle arrest in human Jurkat cells assessed as apoptotic cells at 25 uM after 24 hrs by flow cytometry. In kind it is functional. The method, boiled down:
as §2

The subject of assay [10] is Jurkat. The assay is described as follows: Cell cycle arrest in human Jurkat cells assessed as apoptotic cells at 10 uM after 24 hrs by flow cytometry. In kind it is functional. A digest of the protocol:
as §2

The structures appear in SMILES notation. Calls of active or inactive are those of the source. No cut-off for these calls is given here. Bounds are passed on as bounds.

IC50 and Activity data for seven compounds are collected here from ChEMBL document CHEMBL1158528, “Synthesis of structurally simplified analogues of aplidinone A, a pro-apoptotic marine thiazinoquinone” (Bioorg Med Chem, 2010).

With `COC1=C(C/C=C(\C)CCC=C(C)C)C(=O)C2=C(C1=O)S(=O)(=O)CCN2` [APLIDINONE A], half-maximal inhibition in [1] (IC50) was put at 44.5 µM.

Consider `CCCCCCCCCCCCCCC1=C(OC)C(=O)C2=C(C1=O)S(=O)(=O)CCN2`, for which the IC50 in assay [2] was 44.8 µM; in [1] it was above 50 µM; in assay [3] it was 47.9 µM; in assay [4], 50.8 µM; in [5], 47.9 µM; in [6], 45 µM.

For the compound `CCC1=C(OC)C(=O)C2=C(NCCS2(=O)=O)C1=O`, the IC50 in assay [1] is above 50 µM. Besides, in assay [7], the result was inactive. For the same compound, the result in assay [8] was Active.

In turn, `CCCCCCCCCCCCCCC1=C(OC)C(=O)C2=C(NCCS2(=O)=O)C1=O` gave an IC50 in assay [1] above 50 µM.

With `CCC1=C(OC)C(=O)C2=C(C1=O)S(=O)(=O)CCN2`, the 50% inhibitory concentration (IC50) in [2] is above 50 µM; in [1], above 50 µM; in assay [3] it was above 50 µM; in assay [4], above 50 µM; in assay [5], 32.6 µM; in [6], above 50 µM. In addition, the result in [8] was Active. Also, the Activity in assay [9] is 9.6%.

`CCCCCCCCC1=C(OC)C(=O)C2=C(C1=O)S(=O)(=O)CCN2`: the IC50 in assay [2] was 14.1 µM; in [1], 20.7 µM; in assay [3], 24.8 µM; in assay [4], 13 µM; in assay [5] it was 8.7 µM; in assay [6] it was 7.2 µM. In addition, the outcome in [7] was Active. The Activity in assay [9] was found to be 45%; in [10], 26.5%.

Take `CCCCCCCCC1=C(OC)C(=O)C2=C(NCCS2(=O)=O)C1=O`: the IC50 in [1] is above 50 µM. Further, the outcome in assay [8] was Active.
